Data taken from ChEMBL document CHEMBL4340551, “Design, synthesis and preliminary bioactivity studies of indomethacin derivatives as Bcl-2/Mcl-1 dual inhibitors” (Bioorg Med Chem, 2019).
pIC50, pKi: −log10 of the molar value.

Tests used:
[1] = target: T1, Apoptosis regulator Bcl-2 (Homo sapiens, UniProt P10415); experiment: Inhibition of 5-FAM-tagged Bid-BH3 peptide binding to Bcl2 (unknown origin) by fluorescence polarization assay; details: for pKi: read-out: Ki
[2] = target: T1, Apoptosis regulator Bcl-2; experiment: Potency index, ratio of Ki for UMI77 to Ki for test compound for inhibition of 5-FAM-tagged Bid-BH3 peptide binding to Bcl2 (unknown origin) by fluorescence polarization assay
[3] = target: T1, Apoptosis regulator Bcl-2; experiment: Potency index, ratio of Ki for WL276 to Ki for test compound for inhibition of 5-FAM-tagged Bid-BH3 peptide binding to Bcl2 (unknown origin) by fluorescence polarization assay
[4] = system: K562; experiment: Antiproliferative activity against human K562 cells assessed as reduction in cell growth incubated for 48 hrs by MTT assay; format: functional, cell-based; details: K562, 48 h
Outline: (§1)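 PC-3, Jurkat and K562 cells grown in RPMI 1640 with 10% FBS at 37°C, 5% CO2. Cells seeded at 2000-4000 per well and left 8 h before compound addition at a range of concentrations. Exposure 48 h, then 0.5% MTT solution for 4 h. Formazan dissolved in DMSO and absorbance read at 570 nm. IC50 derived from concentrations and inhibitory ratios.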

[5] = system: PC-3; experiment: Antiproliferative activity against human PC3 cells assessed as reduction in cell growth incubated for 48 hrs by MTT assay; format: functional, cell-based; details: PC-3, 48 h; outline: as §1
[6] = target: Induced myeloid leukemia cell differentiation protein Mcl-1 (Homo sapiens, UniProt Q07820); experiment: Inhibition of 5-FAM-tagged Bid-BH3 peptide binding to Mcl1 (unknown origin) by fluorescence polarization assay
Outline: (§2)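 Competitive fluorescence polarization in which compounds displace labelled Bid-BH3 peptide from the Bcl-2 family protein, read as a fall in mP. IC50 taken from mP versus concentration. Ki calculated from IC50, Kd, and the peptide and protein concentrations.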

[7] = system: Jurkat; experiment: Antiproliferative activity against human Jurkat cells assessed as reduction in cell growth incubated for 48 hrs by MTT assay; format: functional, cell-based; outline: as §1
[8] = target: Bcl-2-like protein 1 (Homo sapiens, UniProt Q07817); experiment: Inhibition of 5-FAM-tagged Bid-BH3 peptide binding to Bcl-XL (unknown origin) by fluorescence polarization assay; details: for pKi: read-out: Ki; outline: as §2
[9] = system: Jurkat; experiment: Induction of apoptosis in human Jurkat cells assessed as early apoptotic cells level at 20 uM incubated for 48 hrs by annexin-V/FITC and propidium iodide staining based flow cytometry (reference value: 7.02%); format: functional
[10] = system: Jurkat; experiment: Induction of apoptosis in human Jurkat cells assessed as viable cells level at 20 uM incubated for 48 hrs by annexin-V/FITC and propidium iodide staining based flow cytometry (reference value: 86.5%); format: functional
[11] = system: Jurkat; experiment: Induction of apoptosis in human Jurkat cells assessed as early apoptotic cells level at 40 uM incubated for 48 hrs by annexin-V/FITC and propidium iodide staining based flow cytometry (reference value: 7.02%); format: functional
[12] = system: Jurkat; experiment: Induction of apoptosis in human Jurkat cells assessed as viable cells level at 40 uM incubated for 48 hrs by annexin-V/FITC and propidium iodide staining based flow cytometry (reference value: 86.5%); format: functional
[13] = system: Jurkat; experiment: Induction of apoptosis in human Jurkat cells assessed as late apoptotic cells level at 20 uM incubated for 48 hrs by annexin-V/FITC and propidium iodide staining based flow cytometry (reference value: 6.29%); format: functional
[14] = system: Jurkat; experiment: Induction of apoptosis in human Jurkat cells assessed as necrotic cells level at 20 uM incubated for 48 hrs by annexin-V/FITC and propidium iodide staining based flow cytometry (reference value: 6.29%); format: functional
[15] = system: Jurkat; experiment: Induction of apoptosis in human Jurkat cells assessed as late apoptotic cells level at 40 uM incubated for 48 hrs by annexin-V/FITC and propidium iodide staining based flow cytometry (reference value: 6.29%); format: functional
[16] = system: Jurkat; experiment: Induction of apoptosis in human Jurkat cells assessed as necrotic cells level at 40 uM incubated for 48 hrs by annexin-V/FITC and propidium iodide staining based flow cytometry (reference value: 6.29%); format: functional
[17] = target: T1, Apoptosis regulator Bcl-2; experiment: Inhibition of 5-FAM-tagged Bid-BH3 peptide binding to Bcl2 (unknown origin) at 100 uM by fluorescence polarization assay relative to untreated control

T1 sequence (P10415 whole entry): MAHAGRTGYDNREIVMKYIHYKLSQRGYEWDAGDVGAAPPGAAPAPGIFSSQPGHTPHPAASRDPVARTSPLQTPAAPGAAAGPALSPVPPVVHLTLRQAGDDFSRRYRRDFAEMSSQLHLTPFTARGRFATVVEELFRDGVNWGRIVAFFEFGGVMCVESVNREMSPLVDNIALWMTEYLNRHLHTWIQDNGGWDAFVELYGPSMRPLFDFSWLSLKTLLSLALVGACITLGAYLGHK
Chain of Induced myeloid leukemia cell differentiation protein Mcl-1 (Q07820 whole entry): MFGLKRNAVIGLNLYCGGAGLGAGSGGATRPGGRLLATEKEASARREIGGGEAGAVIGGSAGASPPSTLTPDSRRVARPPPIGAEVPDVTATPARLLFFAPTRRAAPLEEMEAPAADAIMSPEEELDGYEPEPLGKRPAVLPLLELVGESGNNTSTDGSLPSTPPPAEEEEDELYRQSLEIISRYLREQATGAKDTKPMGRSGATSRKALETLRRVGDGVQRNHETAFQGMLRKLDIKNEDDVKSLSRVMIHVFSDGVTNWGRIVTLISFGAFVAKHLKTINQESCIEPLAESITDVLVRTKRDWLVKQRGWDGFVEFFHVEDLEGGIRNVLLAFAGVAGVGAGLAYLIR
Chain of Bcl-2-like protein 1 (Q07817 whole entry): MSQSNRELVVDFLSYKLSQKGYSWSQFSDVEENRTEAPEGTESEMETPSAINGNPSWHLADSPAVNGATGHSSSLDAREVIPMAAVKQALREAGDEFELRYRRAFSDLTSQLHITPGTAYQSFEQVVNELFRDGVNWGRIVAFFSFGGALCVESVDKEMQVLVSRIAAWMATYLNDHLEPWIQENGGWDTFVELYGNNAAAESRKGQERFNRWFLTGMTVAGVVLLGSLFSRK

pKi [1]	Ratio Ki [2]	Ratio Ki [3]	Compound	also measured
6.28	5 to 6	2 to 3	COc1ccc2c(c1)c(CC(=O)N[C@@H](Cc1ccc(OCc3ccccc3)cc1)C(=O)NS(=O)(=O)c1ccc(Br)cc1)c(C)n2C(=O)c1ccc(Cl)cc1	–
6.28	5 to 6	2 to 3	COc1ccc2c(c1)c(CC(=O)N[C@@H](Cc1ccc(OCc3ccccc3)cc1)C(=O)NS(=O)(=O)c1ccc(Cl)c([N+](=O)[O-])c1)c(C)n2C(=O)c1ccc(Cl)cc1	–
–	–	–	COc1ccc2c(c1)c(CC(=O)N[C@@H](C)C(=O)NS(=O)(=O)c1ccc(Cl)c([N+](=O)[O-])c1)c(C)n2C(=O)c1ccc(Cl)cc1	Ki [1]: Not Active
6.35	5 to 6	2 to 3	COc1ccc2c(c1)c(CC(=O)N[C@@H](Cc1ccc(OCc3ccccc3Br)cc1)C(=O)NS(=O)(=O)c1ccc(Cl)c([N+](=O)[O-])c1)c(C)n2C(=O)c1ccc(Cl)cc1	pIC50 [4]: 4.38; pIC50 [5]: 4.44; pKi [6]: 6.28; pIC50 [7]: 4.47; Ki [8]: Not Active
–	–	–	COc1ccc2c(c1)c(CC(=O)NCC(=O)NS(=O)(=O)c1ccc(Br)cc1)c(C)n2C(=O)c1ccc(Cl)cc1	Ki [1]: Not Active
< 5.30	–	–	COc1ccc(C[C@H](NC(=O)Cc2c(C)n(C(=O)c3ccc(Cl)cc3)c3ccc(OC)cc23)C(=O)NS(=O)(=O)c2ccc(Br)cc2)cc1	–
< 5.30	–	–	COc1ccc(C[C@H](NC(=O)Cc2c(C)n(C(=O)c3ccc(Cl)cc3)c3ccc(OC)cc23)C(=O)NS(=O)(=O)c2ccc(Cl)c([N+](=O)[O-])c2)cc1	–
6.23	–	–	COc1ccc2c(c1)c(CC(=O)N[C@@H](Cc1ccc(Br)cc1)C(=O)NS(=O)(=O)c1ccc(Cl)c([N+](=O)[O-])c1)c(C)n2C(=O)c1ccc(Cl)cc1	–
–	–	–	COc1ccc2c(c1)c(CC(=O)N[C@H](C(=O)NS(=O)(=O)c1ccc(Cl)c([N+](=O)[O-])c1)C(C)C)c(C)n2C(=O)c1ccc(Cl)cc1	Ki [1]: Not Active
6.17	5 to 6	2 to 3	COc1ccc2c(c1)c(CC(=O)N[C@@H](Cc1ccc(OCc3ccccc3C#N)cc1)C(=O)NS(=O)(=O)c1ccc(Cl)c([N+](=O)[O-])c1)c(C)n2C(=O)c1ccc(Cl)cc1	–
6.25	5 to 6	2 to 3	COc1ccc2c(c1)c(CC(=O)N[C@@H](Cc1ccc(OCc3ccc4ccccc4c3)cc1)C(=O)NS(=O)(=O)c1ccc(Cl)c([N+](=O)[O-])c1)c(C)n2C(=O)c1ccc(Cl)cc1	–
6.33	5 to 6	2 to 3	COc1ccc2c(c1)c(CC(=O)N[C@@H](Cc1ccc(OCc3ccc(C#N)cc3)cc1)C(=O)NS(=O)(=O)c1ccc(Cl)c([N+](=O)[O-])c1)c(C)n2C(=O)c1ccc(Cl)cc1	pIC50 [4]: 4.31; pIC50 [5]: 4.41; pKi [6]: 6.28; pIC50 [7]: 4.08; Ki [8]: Not Active
5.54	–	–	O=C(O)CSc1cc(NS(=O)(=O)c2ccc(Br)cc2)c2ccccc2c1O	pKi [6]: 6.74; pKi [8]: 5.11
6.37	5 to 6	2 to 3	COc1ccc2c(c1)c(CC(=O)N[C@@H](Cc1ccc(OCc3cccc(C)c3)cc1)C(=O)NS(=O)(=O)c1ccc(Cl)c([N+](=O)[O-])c1)c(C)n2C(=O)c1ccc(Cl)cc1	pIC50 [4]: 4.41; pIC50 [5]: 4.54; pKi [6]: 6.31; pIC50 [7]: 4.52; Ki [8]: Not Active
< 5.30	–	–	COc1ccc2c(c1)c(CC(=O)N[C@@H](Cc1c[nH]c3ccccc13)C(=O)NS(=O)(=O)c1ccc(Cl)c([N+](=O)[O-])c1)c(C)n2C(=O)c1ccc(Cl)cc1	–
6.20	5 to 6	2 to 3	COc1ccc2c(c1)c(CC(=O)N[C@@H](Cc1ccc(OCc3ccc([N+](=O)[O-])cc3)cc1)C(=O)NS(=O)(=O)c1ccc(Br)cc1)c(C)n2C(=O)c1ccc(Cl)cc1	–
5.82	–	–	Cc1ccc(S(=O)(=O)NC(=O)[C@H](Cc2ccccc2)N2C(=O)/C(=C/c3ccc(-c4ccccc4)cc3)SC2=S)cc1	Activity [9]: 15.5%; pIC50 [4]: 4.37; Activity [10]: 70.7%; pKi [6]: 5.96; Activity [11]: 17.4%; Activity [12]: 65.5%; pIC50 [7]: 4.50; Activity [13]: 13.6%; Activity [14]: 0.22%; Activity [15]: 16.8%; pKi [8]: 5.89; Activity [16]: 0.3%
< 5.30	–	–	COc1ccc2c(c1)c(CC(=O)N[C@@H](Cc1ccccc1)C(=O)NS(=O)(=O)c1ccc(Cl)c([N+](=O)[O-])c1)c(C)n2C(=O)c1ccc(Cl)cc1	–
6.32	5 to 6	2 to 3	COc1cccc(COc2ccc(C[C@H](NC(=O)Cc3c(C)n(C(=O)c4ccc(Cl)cc4)c4ccc(OC)cc34)C(=O)NS(=O)(=O)c3ccc(Cl)c([N+](=O)[O-])c3)cc2)c1	pIC50 [4]: 4.44; pIC50 [5]: 4.50; pIC50 [7]: 4.44
6.29	5 to 6	2 to 3	COc1ccc2c(c1)c(CC(=O)N[C@@H](Cc1ccc(OCc3ccc([N+](=O)[O-])cc3)cc1)C(=O)NS(=O)(=O)c1ccc(Cl)c([N+](=O)[O-])c1)c(C)n2C(=O)c1ccc(Cl)cc1	–
6.25	5 to 6	2 to 3	COc1ccc2c(c1)c(CC(=O)N[C@@H](Cc1ccc(OCc3ccc(C)cc3)cc1)C(=O)NS(=O)(=O)c1ccc(Cl)c([N+](=O)[O-])c1)c(C)n2C(=O)c1ccc(Cl)cc1	–
5.89	–	–	CCCOc1ccc(C[C@H](NC(=O)Cc2c(C)n(C(=O)c3ccc(Cl)cc3)c3ccc(OC)cc23)C(=O)NS(=O)(=O)c2ccc(Cl)c([N+](=O)[O-])c2)cc1	–
5.31	–	–	CCC(C)[C@H](NC(=O)Cc1c(C)n(C(=O)c2ccc(Cl)cc2)c2ccc(OC)cc12)C(=O)NS(=O)(=O)c1ccc(Cl)c([N+](=O)[O-])c1 (some centres not stated)	–
–	–	–	COc1ccc2c(c1)c(CC(=O)N[C@@H](Cc1ccccc1)C(=O)NS(=O)(=O)c1ccccc1)c(C)n2C(=O)c1ccc(Cl)cc1	Ki [1]: Not Active
–	–	–	COc1ccc2c(c1)c(CC(=O)NCC(=O)NS(=O)(=O)c1ccc(Cl)c([N+](=O)[O-])c1)c(C)n2C(=O)c1ccc(Cl)cc1	inhibition [17]: 94%; Ki [1]: Not Active
6.36	5 to 6	2 to 3	COc1ccc2c(c1)c(CC(=O)N[C@@H](Cc1ccc(OCc3cccc(C#N)c3)cc1)C(=O)NS(=O)(=O)c1ccc(Cl)c([N+](=O)[O-])c1)c(C)n2C(=O)c1ccc(Cl)cc1	pIC50 [4]: 4.29; pIC50 [5]: 4.42; pKi [6]: 6.32; pIC50 [7]: 4.26; Ki [8]: Not Active
< 5.30	–	–	COc1ccc2c(c1)c(CC(=O)N[C@@H](Cc1ccccc1)C(=O)NS(=O)(=O)c1ccc(Br)cc1)c(C)n2C(=O)c1ccc(Cl)cc1	–
< 5.30	–	–	COc1ccc2c(c1)c(CC(=O)N[C@@H](CC(C)C)C(=O)NS(=O)(=O)c1ccc(Cl)c([N+](=O)[O-])c1)c(C)n2C(=O)c1ccc(Cl)cc1	–
< 5.30	–	–	COc1ccc2c(c1)c(CC(=O)N[C@@H](CCSC)C(=O)NS(=O)(=O)c1ccc(Cl)c([N+](=O)[O-])c1)c(C)n2C(=O)c1ccc(Cl)cc1	–
< 5.30	–	–	COc1ccc2c(c1)c(CC(=O)N[C@@H](Cc1ccc(OC(C)C)cc1)C(=O)NS(=O)(=O)c1ccc(Cl)c([N+](=O)[O-])c1)c(C)n2C(=O)c1ccc(Cl)cc1	–
